This is an account of results in ChEMBL document CHEMBL1127047, “10,5-(Iminomethano)-10,11-dihydro-5H-dibenzo[a,d]cycloheptene and derivatives. Potent PCP receptor ligands” (J Med Chem, 1993).

The IC50 is the midpoint of a concentration-inhibition curve. A high value points to weaker potency.

One assay concerns the target Glutamate NMDA receptor. The assay is described as follows: Inhibition of [3H]MK-801 binding to the PCP receptor site in guinea pig brain homogenate. In kind it is tissue-based.
The nature of assay [1]: In vitro neuroprotection against glutamate-induced toxicity at 5 uM using rat hippocampal cell cultures at 100 uM of glutamate. The assay is classed as functional, Hippocampus. Put shortly: (§1)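 Dissociated hippocampal cultures from 1–3 day postnatal Sprague–Dawley rats, papain-dissociated and treated with 5 μM cytosine arabinoside. Blind, coded test. In HEPES-buffered salt solution (pH 7.4, 32–34 °C), cultures got a 5 min preincubation with 1 μM glycine plus compound, then 5 min with glycine, compound and glutamate. Next day, 0.4% Trypan Blue; surviving cells in the grid were counted by phase contrast and expressed as % of highest count.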

Assay [2] can be described thus: In vitro neuroprotection against glutamate-induced toxicity at 5 uM using rat hippocampal cell cultures at 3 uM of glutamate. In kind it is functional, Hippocampus. Put shortly:
as §1

Assay [3] can be described thus: In vitro neuroprotection against glutamate-induced toxicity at 5 uM using rat hippocampal cell cultures at 1000 uM of glutamate. In kind it is functional, Hippocampus. The gist of the method:
as §1

A short description of assay [4]: In vitro neuroprotection against glutamate-induced toxicity at 5 uM using rat hippocampal cell cultures at 10 uM of glutamate. In kind it is functional, Hippocampus. Put shortly: as §1
Assay [5] is described as follows: In vitro neuroprotection against glutamate-induced toxicity at 5 uM using rat hippocampal cell cultures at 30 uM of glutamate. The assay is classed as functional, Hippocampus. The gist of the method: as §1
A short description of assay [6]: In vitro neuroprotection against glutamate-induced toxicity at 5 uM using rat hippocampal cell cultures at 300 uM of glutamate. The assay is classed as functional, Hippocampus. The gist of the method:
as §1

Assay [7] is described as follows: In vitro neuroprotection against glutamate-induced toxicity at 5 uM using rat hippocampal cell cultures at 0 uM of glutamate. The assay is classed as functional, Hippocampus. The gist of the method: as §1
The nature of assay [8]: In vitro neuroprotection against glutamate-induced toxicity at 10 uM using rat hippocampal cell cultures at 30 uM of glutamate. The assay is classed as functional, Hippocampus. Put shortly:
as §1

Assay [9] can be described thus: In vitro neuroprotection against glutamate-induced toxicity at 10 uM using rat hippocampal cell cultures at 10 uM of glutamate. In kind it is functional, Hippocampus. Put shortly:
as §1

Assay [10] can be described thus: In vitro neuroprotection against glutamate-induced toxicity at 10 uM using rat hippocampal cell cultures at 100 uM of glutamate. In kind it is functional, Hippocampus. Put shortly: as §1
The nature of assay [11]: In vitro neuroprotection against glutamate-induced toxicity at 10 uM using rat hippocampal cell cultures at 3 uM of glutamate. In kind it is functional, Hippocampus. The gist of the method: as §1
The nature of assay [12]: In vitro neuroprotection against glutamate-induced toxicity at 10 uM using rat hippocampal cell cultures at 0 uM of glutamate. The assay is classed as functional, Hippocampus. The gist of the method:
as §1

A short description of assay [13]: In vitro neuroprotection against glutamate-induced toxicity at 10 uM using rat hippocampal cell cultures at 300 uM of glutamate. The assay is classed as functional, Hippocampus. The gist of the method:
as §1

Assay [14] can be described thus: In vitro neuroprotection against glutamate-induced toxicity at 10 uM using rat hippocampal cell cultures at 1000 uM of glutamate. In kind it is functional, Hippocampus. Put shortly:
as §1

Several values for one entry are separate records, joined by “and”; a condition that tells them apart may be missing. Identical values can stand only once.

On Glutamate NMDA receptor, `COc1ccc2c(c1)C1CN(C)C2Cc2ccc(Br)cc21` (stereo not given) yielded a concentration for half-maximal inhibition (IC50) of 643 nM.

`CC12CNC(Cc3ccccc31)c1ccccc12` (stereo not given): the half-inhibitory concentration (IC50) on Glutamate NMDA receptor was determined as 119 nM.

In turn, `Nc1ccc2c(c1)C1CNC(C2)c2ccccc21` (stereo not given) displayed a concentration for half-maximal inhibition (IC50) on Glutamate NMDA receptor of 486 nM.

`Cc1ccc2c(c1)C1CNC(C2)c2ccccc21` (stereo not given): at Glutamate NMDA receptor, the IC50 came out at 108 nM.

As to `c1ccc(CN2CC3c4ccccc4CC2c2ccccc23)nc1` (stereo not given), the half-maximal inhibitory concentration (IC50) on Glutamate NMDA receptor was greater than 10000 nM.

Molecule `O=[N+]([O-])c1ccc2c(c1)C1CNC(C2)c2ccccc21` (stereo not given) registered an IC50 at Glutamate NMDA receptor of 4300 nM.

Consider `COc1ccc2c(c1)C1CNC2Cc2ccc(Cl)cc21` (stereo not given), for which, on Glutamate NMDA receptor, the half-maximal inhibitory concentration (IC50) was determined as 113 nM.

Consider `CC(=O)N1CC2c3cc([N+](=O)[O-])ccc3CC1c1ccccc12` (stereo not given), for which the IC50 at Glutamate NMDA receptor was greater than 10000 nM.

In turn, `COc1ccc2c(c1)C1CNC(C2)c2ccccc21` (stereo not given) showed a half-inhibitory concentration (IC50) on Glutamate NMDA receptor of 168 nM.

On to `Brc1ccc2c(c1)C1CNC(C2)c2ccccc21` (stereo not given), for which the IC50 at Glutamate NMDA receptor was found to be 51.7 nM.

Turning to `CN1CC2c3cc(Br)ccc3CC1c1ccccc12` (stereo not given), at Glutamate NMDA receptor, the IC50 is 1040 nM.

`COc1ccc2c(c1)C1CNC2Cc2ccc(Br)cc21` (stereo not given): the half-inhibitory concentration (IC50) at Glutamate NMDA receptor was found to be 114 nM. This IC50 is about 9.1-fold lower than that of the molecule before.

For the molecule `Ic1ccc2c(c1)C1CNC(C2)c2ccccc21` (stereo not given), the half-maximal inhibitory concentration (IC50) on Glutamate NMDA receptor is 160 nM.

At Glutamate NMDA receptor, `[N-]=[N+]=Nc1ccc2c(c1)C1CNC(C2)c2ccccc21` (stereo not given) yielded an IC50 of 500 nM.

`CN(C)CCCN1CC2c3ccccc3CC1c1ccccc12` (stereo not given): the IC50 at Glutamate NMDA receptor was determined as 12000 nM.

Regarding `Clc1ccc2c(c1)C1CNC2Cc2ccccc21` (stereo not given), the IC50 on Glutamate NMDA receptor came to 690 nM.

Regarding `CC(C)N1CC2c3ccccc3CC1c1ccccc12` (stereo not given), the IC50 at Glutamate NMDA receptor is 1880 nM.

Molecule `c1ccc(-c2ccc3c(c2)C2CNC(C3)c3ccccc32)cc1` (stereo not given) showed an IC50 at Glutamate NMDA receptor of 421 nM.

Regarding `COc1ccc2c(c1)C1CNC2Cc2ccccc21` (stereo not given), at Glutamate NMDA receptor, the 50% inhibitory concentration (IC50) is 332 nM.

For `Fc1ccc2c(c1)C1CNC(C2)c2ccc(F)cc21` (stereo not given), at Glutamate NMDA receptor, the IC50 was determined as 51.2 nM.

For `CC(=O)N1CC2c3ccccc3CC1c1ccccc12` (stereo not given), at Glutamate NMDA receptor, the IC50 is greater than 10000 nM.

Regarding `c1ccc2c(c1)CC1NCC2c2ccccc21` (racemic), the Neuroprotection stood at 61.3% in assay [1]; 85.3% in [2]; 25.5% in [3]; 76.6% in assay [4]; 71.5% in assay [5]; 39.9% in assay [6]. The molecule also registered a Neuroprotection in assay [7] of 99.1%.

Consider `c1ccc2c(c1)CC1NCC2c2ccccc21` (single isomer, unassigned; (+)), for which the half-maximal inhibitory concentration (IC50) at Glutamate NMDA receptor is 37.6 nM and 4.2 nM. Moreover, the Neuroprotection is on record as 73.9% in [1]; 68.8% in [2]; 40.5% in [3]; 76.3% in [4]; 73.3% in assay [5]; 57.2% in [6]. The Neuroprotection in assay [7] turned out to be 93.6%.

On to `Fc1ccc2c(c1)C1CNC(C2)c2ccccc21` (single isomer, unassigned; (+)), for which, at Glutamate NMDA receptor, the IC50 turned out to be 15.5 nM.

Take `CN1CC2c3ccccc3CC1c1ccccc12` (single isomer, unassigned; (+)): the IC50 on Glutamate NMDA receptor worked out at 826 nM. The Neuroprotection in assay [1] worked out at 59.9%; in assay [8], 92.1%; in [2] it was 74.7%; in [9] it was 90%; in assay [3], 23.3%; in assay [10], 84%. The Neuroprotection turned out to be 65% in [4]; 62.7% in assay [5]; 93.6% in [11]; 97.8% in [12]; 56.6% in assay [13]; 58.7% in assay [6]. Besides, the Neuroprotection in assay [14] was 53.3%; in assay [7], 91%.

Turning to `Fc1ccc2c(c1)C1CNC(C2)c2ccccc21` (single isomer, unassigned; (-)), the IC50 at Glutamate NMDA receptor amounted to 531 nM. In other words, the sub-micromolar range.

Turning to `c1ccc2c(c1)CC1NCC2c2ccccc21` (stereo in doubt; 3), the IC50 on Glutamate NMDA receptor was 59.4 nM.

`Clc1ccc2c(c1)C1CNC(C2)c2ccccc21` (stereo in doubt; 13c): at Glutamate NMDA receptor, the IC50 turned out to be 71.3 nM.

On to `Fc1ccc2c(c1)C1CNC(C2)c2ccccc21` (stereo in doubt; 13e), for which the IC50 on Glutamate NMDA receptor is 29.4 nM.

`Clc1ccc2c(c1)C1CNC(C2)c2ccccc21` (stereo in doubt; (+)-13c) displayed a half-maximal inhibitory concentration (IC50) at Glutamate NMDA receptor of 32.1 nM.

For the molecule `Clc1ccc2c(c1)C1CNC(C2)c2ccccc21` (stereo in doubt; (-)-13c), the IC50 at Glutamate NMDA receptor stood at 931 nM. Against the preceding molecule, the IC50 is about 29-fold higher.

As to `C[C@]12N[C@H](Cc3ccccc31)c1ccccc12` [DIZOCILPINE], the Neuroprotection was 93.9% in assay [1]; 98.3% in assay [2]; 88.4% in assay [3]; 94.7% in assay [4]; 95.5% in assay [5]; 90.3% in assay [6]. Besides, in assay [7], the Neuroprotection is 97.5%.
